Sampled rows, rich in hits. Any-hit rate of the full collection: about 3.7%.
GRIN3A LBD mod: modulates the human NR3A ligand-binding domain; NR3A LBD differential scanning fluorimetry, Tm shift; 0% = protein alone, 100% = glycine-bound protein; Tm shift relative to glycine control, % at 25 µM; actives 2.5% (n = 340,000); AID 1259313;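 active = melting temperature shift of at least 10% of the positive control shift, at one fixed dose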
proCasp7 act: counter-screen for procaspase-3 activators: activators of human procaspase-7; recombinant procaspase-7, Ac-DEVD-pNA absorbance 405 nm; D23A/D198A/D206A triple mutant, cannot self-cleave; scale: DMSO 0, 5 µM enzyme 100; AID 463210; actives 0.093% (n = 330,000); P55210; activation, % at 8.5 µM;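 active = percent activation above the screen-wide mean plus 3 SD, cut at about 25% in these data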
Target sequence (P55210 whole entry D23A/D198A/D206A): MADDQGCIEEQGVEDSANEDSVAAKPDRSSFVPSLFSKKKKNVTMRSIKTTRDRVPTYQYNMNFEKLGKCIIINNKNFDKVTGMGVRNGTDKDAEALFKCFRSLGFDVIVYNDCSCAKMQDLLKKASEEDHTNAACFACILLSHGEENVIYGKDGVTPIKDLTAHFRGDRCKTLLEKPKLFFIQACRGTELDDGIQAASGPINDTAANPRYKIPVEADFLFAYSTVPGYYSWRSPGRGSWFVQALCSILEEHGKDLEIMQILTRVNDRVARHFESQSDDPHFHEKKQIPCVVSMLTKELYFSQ
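Assay system: Uncleavable procaspase-7 mutant enzyme | Input: 2 µM procaspase-7 mutant as dispensed | Timing: 1 h compound preincubation, 2 h substrate cleavage, 25 °C | Repeats: One well per compound | Control set: DMSO wells as 0%, DMSO with 5 µM added PC-7 as 100% | Technique: Epi-absorbance of released pNA at 405 nm, two timepoints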
aDG glyco up: increases alpha dystroglycan glycosylation. AID 624168. Pro5-aDG cells, alpha-DG glycosylation AlphaScreen (IIH6); 0% Pro5, 100% B10-LARGE cell signal. actives 0.22% (n = 360,000). activation, % at 10 µM;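 active = activation of at least 8% versus controls, or a plate z-score of at least 8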;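 note: Pro5 are CHO cells carrying HIG-tagged alpha-DG that lacks glycosylation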
MPTP block: permeability transition pore inhibition; isolated mouse mitochondria, Ca2+ swelling absorbance, 30 min; inhibition, % at 10 µM; actives 1.4% (n = 360,000); AID 602449;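 active = inhibition of 50% or more, scaled per plate between neutral and stimulator controls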;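 note: 0% = DMSO wells given calcium and 100% = 1 mM EGTA wells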
proCasp3 act: activates human procaspase-3; activation, % at 8.5 µM; P42574; recombinant procaspase-3 D3A, Ac-DEVD-pNA absorbance 405 nm; AID 463141; actives 0.11% (n = 330,000);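 active = activation above the mean of all tested compounds plus 3 SD, cut at about 21% in these data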;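 note: 0% = DMSO alone and 100% = DMSO wells spiked with extra 5 µM PC-3 D3A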
Target sequence (P42574 whole entry D9A/D28A/D175A): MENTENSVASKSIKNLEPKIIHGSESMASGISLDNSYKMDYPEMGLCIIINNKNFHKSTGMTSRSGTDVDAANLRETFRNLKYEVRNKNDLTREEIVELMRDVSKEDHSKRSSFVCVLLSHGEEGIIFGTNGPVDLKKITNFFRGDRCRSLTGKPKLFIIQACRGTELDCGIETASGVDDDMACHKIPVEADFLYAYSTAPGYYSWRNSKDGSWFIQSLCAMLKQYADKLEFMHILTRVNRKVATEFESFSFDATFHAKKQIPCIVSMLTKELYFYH
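Test system: Procaspase-3 D3A mutant, all three cleavage aspartates alanine | Dosing: Single dose, 8.5 µM nominal compound, 0.8% DMSO | Schedule: 1 h preincubation, 2 h reaction | Technique: 405 nm absorbance of p-nitroaniline, reads at 0 and 120 min | Repeats: One well per compound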
Rh123 counter: Rhodamine 123 counter-screen of mitochondrial pore hits | isolated mitochondria, membrane potential, Rhodamine 123 fluorescence | inhibition, % at 10 µM | AID 624504 | actives 78% (n = 5,000) | shares compounds with MPTP block; in the data active = inhibition above about 22%;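 note: 0% = DMSO vehicle and 100% = positive control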
MPTP swell DR: MPTP inhibition, dose response swelling confirmation | shares compounds with MPTP block | isolated mitochondria swelling, absorbance | IC50, µM | actives 58% (n = 780) | AID 651561; in the data active = IC50 below about 20 µM
MPTP cs DR: counter-screen for mitochondrial permeability transition pore inhibitors, dose response; shares compounds with MPTP block; isolated mitochondria counterscreen, fluorescence read-out; IC50, µM; actives 49% (n = 780); AID 651564; in the data active = IC50 below about 80 µM
Active calls of the source: *; i = inactive; . = not tested or not shown.

SMILES	GRIN3A LBD mod	proCasp7 act	aDG glyco up	MPTP block	proCasp3 act	Rh123 counter	others
COc1ccccc1CNc1ncnc2sccc12	-1	-5	2	52*	6	76*
CCc1cc(C(=O)N(CC)CC(=O)Nc2ccc(OC)cc2)sc1C	-2	0	0	0	-1	.
CCOC(=O)c1ccc(NC(=S)NCc2ccco2)cc1	-5	4	0	65*	-1	72*
Cc1nc2ccccc2n1Cc1ccc(Cl)cc1	1	-3	1	94*	-16	96*
COc1ccc(Oc2ccc(/C=C/C(=O)c3ccc(O)cc3)cc2[N+](=O)[O-])cc1	20*	-7	-1	88*	-1	66*
Clc1ccc2[nH]cc(-c3nnnn3-c3ccc4ccccc4c3)c2c1	29*	13	1	84*	2	77*
Fc1ccccc1CNc1ncnc2sccc12	0	2	2	24	0	.
O=C(Nc1cccc(-c2cnc3ccccc3n2)c1)C1CC(=O)N(c2ccccc2)C1 (configuration not stated)	-3	0	0	-1	1	.
N#C/C(=C\c1ccc(O)c([N+](=O)[O-])c1)c1nc2ccccc2s1	-2	.	0	91*	.	64*
CCCCCC(=O)N1C[C@H](n2cc(C3CC3)nn2)[C@@H](O)C[C@@H]1c1ccccc1	.	.	0	1	.	.
CCOC(=O)c1ccc(NC(=O)Nc2nncs2)cc1	.	.	0	8	.	.
Cc1cccc(-n2ncc3c2CCCC3NC(=O)c2cccs2)c1C (configuration not stated)	.	.	3	10	.	.
Cc1cccc(OCC(=O)Nc2nc3ccc([N+](=O)[O-])cc3s2)c1	0	-4	0	67*	-4	87*
Cc1nc(NC(=O)C(C)(C)C)sc1C(=O)Cn1cc(CCCC#N)nn1	.	.	0	0	.	.
Clc1ccc(OCCN2CCN(c3ncnc4sccc34)CC2)cc1	0	-14	6	100*	3	101*
O=C1NC(=S)SC1=Cc1ccc(F)cc1	-6	.	0	82*	.	85*
COc1ccc(CCNc2nc(C)nc3c2oc2ccccc23)cc1OC	-1	-5	6	71*	-1	91*
COc1ccccc1NC(=O)C1CCCN(S(=O)(=O)c2ccc3[nH]c(=O)ccc3c2)C1 (configuration not stated)	-1	6	0	-2	-1	.
Cc1cc(C(=O)CSc2nc3ccccc3[nH]2)c(C)n1Cc1ccco1	13*	-12	5	86*	-6	83*
COc1ccc(C=NNC(=O)c2ccccc2OCc2ccc(F)cc2)c(OC)c1	-10	3	0	-3	0	.
Cc1csc(NC(=O)CCCNC(=O)c2ccc(Cl)cc2)n1	1	-3	0	0	-1	.
COc1ccc(/C=C/C(=O)Oc2cccc(/C=N/NC(=O)c3cccc(F)c3)c2)cc1	1	4	0	0	1	.
C[C@H]1CNC(=O)c2c(C(=O)N[C@@H](Cc3c[nH]c4ccccc34)C(=O)OC(C)(C)C)ncn21	.	.	0	1	.	.
COc1ccc(NS(=O)(=O)c2ccc(N3CCCC3=O)cc2)cn1	1	11	1	0	-1	.
CCN(CC)CCCCN1c2ccccc2Sc2ccccc21	-3	4	0	-2	2	.
SMILES	GRIN3A LBD mod	proCasp7 act	aDG glyco up	MPTP block	proCasp3 act	Rh123 counter	others
COC(=O)/C=C1/SC(=NC(=O)c2ccc(OC)cc2)NC1=O	-8	-22	0	-1	-12	.
CNc1nc2cc([N+](=O)[O-])c([N+](=O)[O-])cc2nc1NC	2	5	2	105*	2	94*
COc1ccc(C(=O)N2CCCC(C)(C(=O)NS(=O)(=O)C3CC3)C2)cc1 (configuration not stated)	.	.	0	-1	.	.
O=C(NC(Cc1ccccc1)C(=O)O)/C(=C\c1ccc(Cl)cc1)NC(=O)c1ccccc1 (configuration not stated)	-2	7	0	-1	9	.
COC(=O)c1cccc(NC(=O)Nc2ccc(Cl)cc2Cl)c1	7	3	0	84*	5	75*
Cc1nc(Nc2ccc(Cl)c(Cl)c2)sc1C(=O)Nc1ccccc1	32*	-12	7	82*	4	64*
S=C(NCCc1ccccc1)Nc1cnc2ccccc2c1	14*	-8	0	77*	-14	78*
CCN(C(=O)CSc1cccc[n+]1[O-])C1CCCCC1	2	1	0	-1	-5	.
N#Cc1cccc(NS(=O)(=O)c2ccc(S(=O)(=O)N3CCOCC3)cc2)c1	1	-4	0	-1	0	.
O=C(Cn1c(COc2ccccc2)nc2ccccc21)Nc1cc(Cl)ccc1Cl	1	3	0	1	6	.
CCN(CC)c1ccc(/C=C/c2ccc3ccc(OC)cc3[n+]2CC)cc1	-4	-16	0	64*	-23	63*
Cn1cc(S(=O)(=O)N2CCc3ccccc32)cc1C(=O)NC(C)(C)C	-1	8	1	50*	4	80*
NC(Cc1ccc(Cl)cc1)c1csc(Nc2ccc(-c3ccccc3)nn2)n1 (configuration not stated)	.	.	-1	3	.	.
CCCCNc1cc(C)nc(NCc2ccccc2)n1	-4	8	0	104*	10	131*
Cc1cccc(NS(=O)(=O)c2ccc(C)c(C(=O)NCC(c3ccco3)N3CCCCC3)c2)c1 (configuration not stated)	-2	.	1	-2	.	.
O=C(NCCCCc1ccccc1)Nc1cccc(F)c1	5	-8	0	56*	-4	96*
S=C(Nc1ccccc1)Nc1ccc(OCc2ccccc2)cc1	9	-10	0	9	1	.
COc1ccccc1C(=O)NNC(=O)CN(C)S(=O)(=O)c1ccc(Cl)cc1	.	.	0	0	.	.
